# According to ChEMBL document CHEMBL1144749, “Development of 2-t butyl-N-methyl pyrimidones as potent inhibitors of HIV integrase” (Bioorg Med Chem Lett, 2008):
# How the values were obtained:
# [1] = tested on: Human immunodeficiency virus 1; experiment: Antiviral activity against HIV1 3b in human MT4 cells assessed as inhibition of viral spread in presence of 10% heat-inactivated fetal bovine serum; type: functional; conditions: Human immunodeficiency virus 1, 3b, read-out: CIC95
# Method in brief: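 Spread assay: HIV-1 IIIb infection of MT-4 T-lymphoid cells in medium with 10% heat-inactivated FBS. CIC95 is the concentration inhibiting 95% of viral spread. Mean of at least 3 independent experiments.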
# [2] = biological target: Human immunodeficiency virus type 1 integrase (Human immunodeficiency virus 1, UniProt Q7ZJM1); experiment: Inhibition of HIV1 recombinant integrase strand transfer activity
# Method in brief: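 Strand-transfer assay: inhibitors added after integrase assembly and washes. IC50 is the concentration reducing integrase activity by 50%. Mean of at least three independent experiments.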
# Homo sapiens = species on record: Homo sapiens; experiment: Fraction unbound in human plasma proteins after 1 hr
# [3] = (§1) AUC in Sprague-Dawley rat at 3 mg/kg, po; type: ADME, organism-based, Plasma; design: dose 3 mg/kg, route oral; conditions: Sprague-Dawley, plasma
# Method in brief: (§2)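 Sprague–Dawley rats dosed iv in 20% DMSO/60% PEG400/20% water, or orally as a 1% methylcellulose suspension. Outputs: AUC after po dosing, plasma clearance, terminal-phase plasma half life after iv dosing, oral bioavailability.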
# [4] = Terminal half life in Sprague-Dawley rat plasma at 3 mg/kg, iv; type: ADME, organism-based; design: dose 3 mg/kg, route intravenous; method in brief: as §2
# [5] = (§3) Oral bioavailability in Sprague-Dawley rat at 3 mg/kg; type: ADME, organism-based; conditions: Sprague-Dawley, in vivo; method in brief: as §2
# [6] = tested on: Human immunodeficiency virus 1; experiment: Antiviral activity against HIV1 3b in human MT4 cells assessed as inhibition of viral spread in presence of 50% normal human serum; type: functional; conditions: Human immunodeficiency virus 1, 3b, read-out: CIC95
# Method in brief: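 Spread assay: HIV-1 IIIb infection of MT-4 T-lymphoid cells run with 50% normal human serum. CIC95 is the concentration inhibiting 95% of viral spread.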
# [7] = Clearance in Sprague-Dawley rat plasma at 3 mg/kg, iv and 3 mg/kg, po; type: ADME, organism-based; method in brief: as §2
# [8] = Metabolic stability assessed as intrinsic clearance in rat microsome at 1 uM after 90 mins; type: ADME; conditions: liver microsomes
# Method in brief: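 Compound at 1 µM with microsomes at 1 mg/ml. Substrate degradation followed by LC/MS/MS over a 90 min incubation.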
# Rattus norvegicus [9] = experiment: as §1; type: ADME, organism-based, Plasma; design: dose 3 mg/kg, route oral; conditions: in vivo; method in brief: as §2
# Rattus norvegicus [10] = experiment: as §3; type: ADME, organism-based; conditions: in vivo; method in brief: as §2
# Human immunodeficiency virus type 1 integrase, sequence (Q7ZJM1 whole entry): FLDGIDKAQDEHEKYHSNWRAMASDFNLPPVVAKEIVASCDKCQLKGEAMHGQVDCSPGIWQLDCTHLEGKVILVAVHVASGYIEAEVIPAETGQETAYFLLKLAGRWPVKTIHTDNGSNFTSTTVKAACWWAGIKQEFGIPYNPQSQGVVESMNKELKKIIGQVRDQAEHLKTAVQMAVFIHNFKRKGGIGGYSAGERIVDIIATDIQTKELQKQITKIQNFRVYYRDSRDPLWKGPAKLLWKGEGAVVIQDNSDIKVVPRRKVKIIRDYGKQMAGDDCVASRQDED
SMILES,IC50 [2] [nM],fraction unbound at 1 h (Homo sapiens),AUC [3] [µM·h],half-life [4] [h],bioavailability [5] [%],clearance [7] [mL/min/kg],microsomal CLint at 1 µM [8] [µL/min/mg],AUC (Rattus norvegicus [9]) [µM·h],F (Rattus norvegicus [10]) [%],IC95 [1] [nM],IC95 [6] [nM]
O=C(NCc1ccc(F)cc1)c1nc(-c2cccs2)nc(O)c1O,,,,,,,,,,> 10000,
CC(C)(C)c1nc(O)c(O)c(C(=O)NCc2ccc(F)cc2S(C)(=O)=O)n1,60,,,,,,,,,,
CC(C)NC(=O)c1cc(F)ccc1CNC(=O)c1nc(C(C)(C)C)n(C)c(=O)c1O,90,0.01,,1.6,,,,3.5,44,60,60
Cn1c(C(C)(C)C)nc(C(=O)NCc2ccc(F)cc2C(=O)NCC(F)(F)F)c(O)c1=O,90,0.01,,,,,,,,30,120
Cn1c(C(C)(C)C)nc(C(=O)NCc2ccc(F)cc2C(=O)N2CCCC2)c(O)c1=O,230,,,,,,,,,120,120
Cc1noc(-c2cc(F)ccc2CNC(=O)c2nc(C(C)(C)C)nc(O)c2O)n1,20,,,,,,,,,120,> 1000
CN1CCN(C(=O)c2cc(F)ccc2CNC(=O)c2nc(C(C)(C)C)n(C)c(=O)c2O)CC1,490,0.34,,,,,,,,120,120
Cn1c(C(C)(C)C)nc(C(=O)NCc2cccc3cc[nH]c23)c(O)c1=O,20,,,,,,,,,1000,> 1000
CNC(=O)c1cc(F)ccc1CNC(=O)c1nc(C(C)(C)C)nc(O)c1O,20,,,,,,,,,,
CCNC(=O)c1cc(F)ccc1CNC(=O)c1nc(C(C)(C)C)n(C)c(=O)c1O,70,0.03,1.8,2.6,30,21,,,,20,20
CN(C)C(=O)c1cc(F)ccc1CNC(=O)c1nc(C(C)(C)C)n(C)c(=O)c1O,180,0.18,,,,,,,,30,30
CNC(=O)c1cc(F)ccc1CNC(=O)c1nc(C(C)(C)C)n(C)c(=O)c1O,20,0.07,1.4,1.6,18,24,16,,,10,10
CCCNC(=O)c1cc(F)ccc1CNC(=O)c1nc(C(C)(C)C)n(C)c(=O)c1O,70,0.02,,,,,,,,30,60

# Second part, led by results:
IC50 [2] [nM],fraction unbound at 1 h (Homo sapiens),AUC [3] [µM·h],half-life [4] [h],bioavailability [5] [%],clearance [7] [mL/min/kg],microsomal CLint at 1 µM [8] [µL/min/mg],AUC (Rattus norvegicus [9]) [µM·h],F (Rattus norvegicus [10]) [%],SMILES,IC95 [1] [nM],IC95 [6] [nM]
20,0.06,0.6,3.6,23,55,,,,Cn1c(C(C)(C)C)nc(C(=O)NCc2ccc(F)cc2C(N)=O)c(O)c1=O,10,10
20,,0.6,1.8,17,37,63,,,Cn1c(C(C)(C)C)nc(C(=O)NCc2ccc(F)cc2S(C)(=O)=O)c(O)c1=O,10,20
20,,,,,,,,,CCOc1ccccc1CNC(=O)c1nc(C(C)(C)C)n(C)c(=O)c1O,120,500
10,,,,,,,,,CCOc1ccccc1CNC(=O)c1nc(C(C)(C)C)nc(O)c1O,1000,> 1000
10,,,,,,,,,CC(C)(C)c1nc(O)c(O)c(C(=O)NCc2cccc3cc[nH]c23)n1,> 1000,> 1000
10,,,,,,,,,CC(C)(C)c1nc(O)c(O)c(C(=O)NCc2ccc(F)cc2)n1,250,2500
20,,,,,,,,,Cc1noc(-c2cc(F)ccc2CNC(=O)c2nc(C(C)(C)C)n(C)c(=O)c2O)n1,20,120
10,,,,,,,,,Cn1c(C(C)(C)C)nc(C(=O)NCc2ccc(F)cc2)c(O)c1=O,120,370
